Activity calls are given as the source filed them. The calls are words filed in the database; no cut-off is given here.

Consider 10 molecules from ChEMBL document CHEMBL1649309, “Foreign travel is a major risk factor for colonization with Escherichia coli producing CTX-M-type extended-spectrum beta-lactamases: a prospective study with Swedish volunteers” (Antimicrob Agents Chemother, 2010).

Common to all, as to type: functional, organism-based
Assay [1] relates to Escherichia coli. In words: Antimicrobial activity against ESBL producing Escherichia coli assessed as susceptible isolates by Etest. An outline of the steps:
(§1)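 24 ESBL-producing E. coli strains acquired during travel, isolated from post-travel rectal swabs of Swedish travellers. Swabs were enriched in LB broth with cefotaxime 2.5 μg/ml, then plated on MacConkey agar with cefotaxime and ceftazidime discs, overnight at 35°C in room air. ESBL production was confirmed by disc-diffusion synergy test and CTX-M by PCR. Susceptibility was measured by Etest and interpreted per EUCAST guidelines.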

Assay [2] relates to Escherichia coli. In words: Antimicrobial activity against ESBL producing Escherichia coli assessed as susceptible isolates by Etest in presence of beta-lactamase inhibitor Tazobactam. An outline of the steps:
as §1

In assay [3] the test system is Escherichia coli. The assay can be described thus: Antimicrobial activity against ESBL producing Escherichia coli assessed as resistant isolates by Etest. An outline of the steps:
as §1

On to `O=C1CN(/N=C/c2ccc([N+](=O)[O-])o2)C(=O)N1`, for which the result in the assay with Escherichia coli [1] was Active.

In the case of `C[C@@H](O)[C@H]1C(=O)N2C(C(=O)O)=C(S[C@@H]3CN[C@H](C(=O)Nc4cccc(C(=O)O)c4)C3)[C@H](C)[C@H]12`, the outcome in the assay with Escherichia coli [1] was Active.

Regarding `C[C@@H](O)[C@H]1C(=O)N2C(C(=O)O)=C(SCCNC=N)C[C@H]12`, the result in the assay with Escherichia coli [1] was Active.

Turning to `CCN1CCN(C(=O)N[C@@H](C(=O)N[C@@H]2C(=O)N3[C@@H]2SC(C)(C)[C@@H]3C(=O)O)c2ccccc2)C(=O)C1=O`, the outcome in the assay with Escherichia coli [2] was Active.

In the case of `O=C(O)c1cn(C2CC2)c2cc(N3CCNCC3)c(F)cc2c1=O`, in the assay on Escherichia coli [1], the result was Active.

As to `NC[C@H]1O[C@H](O[C@H]2[C@H](O)[C@@H](O[C@H]3O[C@H](CO)[C@@H](O)[C@H](N)[C@H]3O)[C@H](N)C[C@@H]2N)[C@H](N)C[C@@H]1O`, the result in the assay on Escherichia coli [3] was inactive.

Regarding GENTAMICIN, in the assay on Escherichia coli [3], the result was inactive.

With `C[C@@H]1O[C@@H]1P(=O)(O)O`, the result in the assay on Escherichia coli [3] was inactive.

For the molecule `CC1(C)S[C@@H]2[C@H](/N=C/N3CCCCCC3)C(=O)N2[C@H]1C(=O)O`, in the assay on Escherichia coli [1], the result was Active.

Regarding `C[C@@H](O)[C@H]1C(=O)N2C(C(=O)O)=C(S[C@@H]3CN[C@H](C(=O)N(C)C)C3)[C@H](C)[C@H]12`, the outcome in the assay with Escherichia coli [1] was Active.
